# In ChEMBL document CHEMBL1667740, “Phenolic glycosides with antimalarial activity from Grevillea "Poorinda Queen"” (J Nat Prod, 2011):
# pIC50: −log10 of the molar value.
# Columns and labels:
# Plasmodium falciparum [1] = assay: Antimalarial activity against chloroquine-sensitive Plasmodium falciparum D6 infected in human O positive red blood cells assessed as inhibition of [3H]-hypoxanthine uptake after 48 hrs; type: functional, organism-based
# In short: (§1)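 Synchronised ring-stage parasites (sorbitol selection) kept in RPMI-1640 with HEPES, glucose, hypoxanthine, gentamycin, 10% human plasma and 4% O+ RBCs under 5% O2/5% CO2/90% N2 at 37 °C. Assay at 2% hematocrit and 1% parasitemia in hypoxanthine-free medium. DMSO stocks of 20-25 mg/mL, ten 2-fold dilutions in triplicate, 48 h. [3H]-hypoxanthine (0.2 µCi) added at 24 h. IC50 taken against compound-free controls.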
# Plasmodium falciparum [2] = assay: Antimalarial activity against chloroquine-sensitive Plasmodium falciparum 3D7 infected in human O positive red blood cells assessed as inhibition of [3H]-hypoxanthine uptake after 48 hrs; type: functional, organism-based; in short: as §1
# Plasmodium falciparum [3] = assay: Antimalarial activity against chloroquine, pyrimethamine, and mefloquine-resistant Plasmodium falciparum Dd2 infected in human O positive red blood cells assessed as inhibition of [3H]-hypoxanthine uptake after 48 hrs; type: functional, organism-based; in short: as §1
# Plasmodium falciparum [4] = assay: Antimalarial activity against chloroquine and pyrimethamine-resistant Plasmodium falciparum K1 infected in human O positive red blood cells assessed as inhibition of [3H]-hypoxanthine uptake after 48 hrs; type: functional, organism-based; in short: as §1
# Plasmodium falciparum [5] = assay: Antimalarial activity against multidrug-resistant Plasmodium falciparum TM90-C2B infected in human O positive red blood cells assessed as inhibition of [3H]-hypoxanthine uptake after 48 hrs; type: functional, organism-based; in short: as §1
# Plasmodium falciparum [6] = assay: Antimalarial activity against multidrug-resistant Plasmodium falciparum TM93-C1088 infected in human O positive red blood cells assessed as inhibition of [3H]-hypoxanthine uptake after 48 hrs; type: functional, organism-based; in short: as §1
# HEK293 = assay: Cytotoxicity against human HEK293 cells after 72 hrs by alamar blue assay; type: cell-based; details: HEK293, 72 h
# In short: (§2)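 HEK-293 and HepG2 cells grown in RPMI 1640 with 10% FBS and L-glutamine at 37 °C. Seeded at 5 × 10^3 cells/well and left 24 h before drug addition. Compounds tested from 312 to 0.6 µg/mL, artesunate and chloroquine from 120 µM to 60 nM, in triplicate for 72 h. DMSO vehicle and cell-free background wells as controls. 10% Alamar Blue added for 2 h, fluorescence read at ex 530/em 595 nm. IC50 from at least two independent experiments, mean ± SD.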
# HepG2 = assay: Cytotoxicity against human HepG2 cells after 72 hrs by alamar blue assay; type: cell-based; details: HepG2, 72 h; in short: as §2
# [7] = Selectivity index, ratio of IC50 for human HepG2 cells to IC50 for Plasmodium falciparum 3D7
# [8] = Selectivity index, ratio of IC50 for human HEK293 cells to IC50 for Plasmodium falciparum 3D7
# Plasmodium berghei [9] = assay: Antimalarial activity against Plasmodium berghei infected in mouse assessed as reduction of parasite infection at 1 mg/kg, sc qd for 4 days relative to control; type: functional; design: scale not given: the % may be the effect or the level left; details: route subcutaneous
# Plasmodium berghei [10] = assay: Antimalarial activity against Plasmodium berghei infected in mouse assessed as reduction of parasite infection at 2 mg/kg, sc qd for 4 days relative to control; type: functional; design: scale not given: the % may be the effect or the level left; details: route subcutaneous
# Mus musculus = assay: Toxicity in mouse assessed as physical stress at 32 mg/kg, sc qd for 4 days; type: organism-based; design: dose 32 mg/kg, route subcutaneous; details: in vivo, 96 h
# In short: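 Tolerability in healthy mice: subcutaneous dosing for 4 days. Mice watched for physical stress, namely ruffled coat, extreme pallor, weight loss, shaking and reduced mobility.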
# Plasmodium berghei [11] = assay: Antimalarial activity against Plasmodium berghei infected in mouse assessed as reduction of parasite infection at 32 mg/kg, sc qd for 4 days relative to control; type: functional; design: scale not given: the % may be the effect or the level left; details: route subcutaneous
# Plasmodium berghei [12] = assay: Antimalarial activity against Plasmodium berghei infected in mouse assessed as reduction of parasite infection at 32 mg/kg, sc bid for 4 days relative to control; type: functional; design: scale not given: the % may be the effect or the level left; details: route subcutaneous
# In short: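 Peters 4-day suppressive test in female mice (n = 6) inoculated intraperitoneally with 20 × 10^6 P. berghei ANKA-infected erythrocytes. Test articles dissolved in Tween 80/ethanol (7:3, v/v), diluted 10-fold in distilled water, and given subcutaneously from D0 (about 2 and 6 h post-inoculation) over 4 days. Chloroquine prepared in water. Giemsa-stained thin smears on D+1 to D+4. Microscopic % infected erythrocytes, suppression at D+4 versus vehicle control.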
Structure (SMILES),pIC50 (Plasmodium falciparum [1]),pIC50 (Plasmodium falciparum [2]),pIC50 (Plasmodium falciparum [3]),pIC50 (Plasmodium falciparum [4]),pIC50 (Plasmodium falciparum [5]),pIC50 (Plasmodium falciparum [6]),pIC50 (HEK293),pIC50 (HepG2),SI [7],SI [8],Activity (Plasmodium berghei [9]),Activity (Plasmodium berghei [10]),Activity (Mus musculus),Activity (Plasmodium berghei [11]),Activity (Plasmodium berghei [12])
O=C(/C=C/C1(O)C=CC(O)CC1=O)OC[C@H]1O[C@@H](Oc2ccc(O)cc2)[C@H](O)[C@@H](O)[C@@H]1O (stereo not given in full) [ROBUSTASIDE E],4.26,4.11,4.26,4.53,4.44,4.60,< 3.16,< 3.16,> 10,> 10,–,–,–,–,–
CCN(CC)CCCC(C)Nc1ccnc2cc(Cl)ccc12 (stereo not given) [CHLOROQUINE],–,–,–,–,–,–,4.92,5.08,415,600,58%,97%,–,–,–
C[C@H]1[C@H](OC(=O)CCC(=O)O)O[C@@H]2O[C@@]3(C)CC[C@H]4[C@H](C)CC[C@@H]1[C@@]24OO3 [ARTESUNATE],–,–,–,–,–,–,5.54,4.90,374,150,–,–,–,–,–
C[C@H]1O[C@H](OC[C@H]2O[C@@H](Oc3cc(O)c4c(=O)c(O)c(-c5ccc(O)c(O)c5)oc4c3)[C@H](O)[C@@H](O)[C@H]2O)[C@@H](O)[C@@H](O)[C@@H]1O (stereo in doubt),< 3.30,–,–,–,–,–,–,–,–,–,–,–,–,–,–
COc1ccc(O)c(/C=C\C(=O)OC[C@H]2O[C@@H](Oc3ccc(O)cc3)[C@H](OC(=O)/C=C\c3cc(OC)ccc3O)[C@@H](O)[C@@H]2O)c1 [ROBUSTASIDE F],4.83,–,–,–,–,–,–,–,–,–,–,–,–,–,–
O=C1C=CC(O)(/C=C/C(=O)OC[C@H]2O[C@@H](Oc3ccc(O)cc3)[C@H](O)[C@@H](O)[C@@H]2O)C=C1 [ROBUSTASIDE D],5.29,5.26,5.52,5.52,5.28,5.39,3.71,3.66,37,33,–,–,Non-toxic,21%,95%
